Assay results published in ChEMBL document CHEMBL4052828, “Discovery of 4-((7H-Pyrrolo[2,3-d]pyrimidin-4-yl)amino)-N-(4-((4-methylpiperazin-1-yl)methyl)phenyl)-1H-pyrazole-3-carboxamide (FN-1501), an FLT3- and CDK-Kinase Inhibitor with Potentially High Efficiency against Acute Myelocytic Leukemia” (J Med Chem, 2018).
The source made the active and inactive calls. No cut-off for these calls is given here.

How the values were obtained:
[1] = biological target: T1, Receptor-type tyrosine-protein kinase FLT3 (Homo sapiens, UniProt P36888); experiment: Inhibition of human FLT3 using EAIYAAPFAKKK as substrate preincubated for 20 mins followed by [gamma-33P]-ATP addition measure after 120 mins by filter binding method
T1 sequence (P36888 whole entry): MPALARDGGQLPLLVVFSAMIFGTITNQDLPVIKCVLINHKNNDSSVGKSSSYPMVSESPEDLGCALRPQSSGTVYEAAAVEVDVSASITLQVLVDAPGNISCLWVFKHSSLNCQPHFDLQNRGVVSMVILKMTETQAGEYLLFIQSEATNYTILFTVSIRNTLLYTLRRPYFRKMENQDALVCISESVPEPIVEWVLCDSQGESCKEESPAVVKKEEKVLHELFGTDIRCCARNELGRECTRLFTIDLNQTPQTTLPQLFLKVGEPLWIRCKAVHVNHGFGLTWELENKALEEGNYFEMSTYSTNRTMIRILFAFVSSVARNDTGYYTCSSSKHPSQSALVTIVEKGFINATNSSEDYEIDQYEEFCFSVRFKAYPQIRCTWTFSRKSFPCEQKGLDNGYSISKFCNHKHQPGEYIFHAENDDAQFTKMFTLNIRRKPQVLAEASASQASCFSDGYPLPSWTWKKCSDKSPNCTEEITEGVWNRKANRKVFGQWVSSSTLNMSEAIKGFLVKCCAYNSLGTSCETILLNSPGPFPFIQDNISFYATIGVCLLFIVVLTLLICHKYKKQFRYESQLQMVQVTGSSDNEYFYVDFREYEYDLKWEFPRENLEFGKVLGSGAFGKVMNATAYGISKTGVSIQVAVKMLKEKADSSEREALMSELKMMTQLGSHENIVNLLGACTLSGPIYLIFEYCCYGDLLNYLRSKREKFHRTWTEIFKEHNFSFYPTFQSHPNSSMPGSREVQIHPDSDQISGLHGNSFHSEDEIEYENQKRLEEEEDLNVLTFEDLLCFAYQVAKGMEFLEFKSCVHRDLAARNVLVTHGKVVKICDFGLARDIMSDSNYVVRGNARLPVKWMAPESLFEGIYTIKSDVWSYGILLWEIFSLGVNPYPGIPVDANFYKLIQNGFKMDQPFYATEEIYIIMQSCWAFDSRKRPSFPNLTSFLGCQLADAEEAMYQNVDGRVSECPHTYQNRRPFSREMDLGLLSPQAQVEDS
Summary of the method: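 Compound preincubated with kinase 20 min at room temperature. Filter-binding read-out, curve-fitted IC50; mean ± SD of three independent experiments.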

MV4-11 [2] = experiment: Growth inhibition of human MV4-11 cells after 72 hrs by CellTiter-Glo assay; type: functional, cell-based; details: MV4-11, 72 h
Summary of the method: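 MV4-11 cells grown in IMDM with 10% FBS, 2% L-glutamine and 1% pen/strep at 37 °C, 5% CO2. Seeded at 10000 cells/well and exposed to compound at various concentrations for 72 h. Viability read by CellTiter-Glo luminescence.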

CDK6/cyclin D1 = CDK6/cyclin D1 (Homo sapiens, UniProt Q00534); experiment: Inhibition of human CDK6/Cyclin D1 using RB protein as substrate preincubated for 20 mins followed by [gamma-33P]-ATP addition measure after 120 mins by filter binding method; type: protein-complex assay
Chain of CDK6/cyclin D1 (P24385 whole entry): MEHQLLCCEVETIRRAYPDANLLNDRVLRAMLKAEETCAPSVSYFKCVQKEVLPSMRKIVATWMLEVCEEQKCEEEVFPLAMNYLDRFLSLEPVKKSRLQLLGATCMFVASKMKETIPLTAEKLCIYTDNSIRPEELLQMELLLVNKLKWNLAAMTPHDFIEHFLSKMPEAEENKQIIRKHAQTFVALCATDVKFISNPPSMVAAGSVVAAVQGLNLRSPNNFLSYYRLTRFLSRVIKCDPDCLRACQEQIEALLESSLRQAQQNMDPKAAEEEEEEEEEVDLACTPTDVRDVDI
Chain of CDK6/cyclin D1 (Q00534 whole entry): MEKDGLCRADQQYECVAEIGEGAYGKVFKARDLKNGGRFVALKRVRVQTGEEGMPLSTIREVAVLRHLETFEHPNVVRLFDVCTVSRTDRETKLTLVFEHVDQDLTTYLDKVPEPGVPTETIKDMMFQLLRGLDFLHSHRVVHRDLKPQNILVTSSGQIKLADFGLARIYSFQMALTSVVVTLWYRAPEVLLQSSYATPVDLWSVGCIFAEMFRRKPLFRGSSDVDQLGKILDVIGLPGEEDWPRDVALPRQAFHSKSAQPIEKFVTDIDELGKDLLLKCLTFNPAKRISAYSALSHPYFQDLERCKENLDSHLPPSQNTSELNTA
Summary of the method: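 Compound preincubated with kinase 20 min at room temperature. Reaction started with 10 μM [γ-33P]ATP and run 120 min at 25°C. Filter-binding read-out, curve-fitted IC50; mean ± SD of three independent experiments.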

RS4-11 = experiment: Growth inhibition of human RS4:11 cells after 72 hrs by CellTiter-Glo assay; type: functional; details: RS4-11, 72 h
MCF7 = experiment: Growth inhibition of human MCF7 cells after 72 hrs by CellTiter-Glo assay; type: functional; details: MCF7, 72 h
[3] = Intrinsic clearance in human liver microsomes by LC-MS/MS analysis; type: ADME, microsome; details: read-out: CLH
[4] = Intrinsic clearance in rat liver microsomes by LC-MS/MS analysis; type: ADME, microsome; details: read-out: CLH
[5] = Terminal half life in dog liver microsomes by LC-MS/MS analysis; type: ADME, Canis lupus familiaris, microsome; details: read-out: beta t1/2 (converted)
Summary of the method: (§1)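 Metabolic stability measured by incubating compound in human, rat, mouse, dog and monkey liver microsomes. Terminal t1/2 determined.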

[6] = Intrinsic clearance in dog liver microsomes by LC-MS/MS analysis; type: ADME, Canis lupus familiaris, microsome; details: read-out: CLH
[7] = Terminal half life in cynomolgus monkey liver microsomes by LC-MS/MS analysis; type: ADME, Macaca fascicularis, microsome; details: read-out: beta t1/2 (converted); summary of the method: as §1
[8] = Intrinsic clearance in cynomolgus monkey liver microsomes by LC-MS/MS analysis; type: ADME, Macaca fascicularis, microsome; details: read-out: CLH
MV4-11 [9] = experiment: Antitumor activity against human MV4-11 cells xenografted in nu/nu mouse assessed as tumor regression at 15 mg/kg, iv qd measured on day 21 relative to vehicle-treated control; type: functional
MV4-11 [10] = experiment: Antitumor activity against human MV4-11 cells xenografted in nu/nu mouse assessed as tumor regression at 30 mg/kg, iv qd measured on day 21 relative to vehicle-treated control; type: functional
MV4-11 [11] = experiment: Antitumor activity against human MV4-11 cells xenografted in nu/nu mouse assessed as tumor regression at 40 mg/kg, iv qd measured on day 21 relative to vehicle-treated control; type: functional
Summary of the method: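 Female nu/nu mice bearing MV4-11 xenografts; dosing began once tumors reached 200 mm3. Given iv once daily for 21 days, with a vehicle-only group. Body weight and tumor size tracked relative to initial values, set as 100%. Tumors weighed at the end of the 22-day treatment period.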

MV4-11 [12] = experiment: Induction of apoptosis in human MV4-11 cells assessed as late apoptotic cells at 0.2 uM after 24 hrs by annexin V-FITC/propidium iodide staining-based flow cytometric method (reference value: 2.54%); type: functional
MV4-11 [13] = experiment: Induction of apoptosis in human MV4-11 cells assessed as late apoptotic cells at 1 uM after 24 hrs by annexin V-FITC/propidium iodide staining-based flow cytometric method (reference value: 2.54%); type: functional
MV4-11 [14] = experiment: Induction of apoptosis in human MV4-11 cells assessed as early apoptotic cells at 2 uM after 24 hrs by annexin V-FITC/propidium iodide staining-based flow cytometric method (reference value: 3.54%); type: functional
MV4-11 [15] = experiment: Induction of apoptosis in human MV4-11 cells at 2 uM after 24 hrs by annexin V-FITC/propidium iodide staining-based flow cytometric method; type: functional, cell-based
MV4-11 [16] = experiment: Cell cycle arrest in human MV4-11 cells assessed as accumulation at G0/G1 phase after 24 hrs by propidium iodide/BrdU staining-based flow cytometric method; type: functional
Summary of the method: (§2)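 Cells treated with compound for 24 h, then fixed. Double-stained with propidium iodide and BrdU for flow cytometric analysis of cell cycle distribution.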

HCT-116 = experiment: Cell cycle arrest in human HCT116 cells assessed as accumulation at G2/M phase at 0.1 to 1 uM after 24 hrs by propidium iodide/BrdU staining-based flow cytometric method; type: functional; summary of the method: as §2
[17] = biological target: Receptor-type tyrosine-protein kinase FLT3 (Homo sapiens) (UniProt P36888); experiment: Inhibition of FLT3 phosphorylation in human MV4-11 cells at 0.02 to 1 uM after 24 hrs by Western blot analysis; type: cell-based
Summary of the method: (§3)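 MV4-11 cells treated with increasing concentrations of compound for 24 h. Lysates immunoblotted for phosphorylated FLT3, STAT5, ERK, AKT and Rb.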

[18] = biological target: Receptor-type tyrosine-protein kinase FLT3 (Homo sapiens) (UniProt P36888); experiment: Inhibition of FLT3 phosphorylation in human MV4-11 cells assessed as decrease in STAT5 phosphorylation at 0.02 to 1 uM after 24 hrs by Western blot analysis; type: cell-based; summary of the method: as §3

SMILES: CN1CCN(Cc2ccc(NC(=O)c3n[nH]cc3Nc3ncnc4[nH]ccc34)cc2)CC1
- IC50 [1]: 0.27 to 0.28 nM
- IC50 (MV4-11 [2]): 8 nM
- IC50 (CDK6/cyclin D1): 1.96 nM
- GI50 (RS4-11): 50 nM
- GI50 (MCF7): 2840 nM
- CLint scaled [3]: 0.798 L/h/kg
- CLint scaled [4]: 2.42 L/h/kg
- half-life [5]: 15.4 min
- CLint scaled [6]: 7.76 L/h/kg
- half-life [7]: 51.3 min
- CLint scaled [8]: 2.19 L/h/kg
- Activity (MV4-11 [9]): -6.11%
- Activity (MV4-11 [10]): 78.95%
- Activity (MV4-11 [11]): 81.33%
- Activity (MV4-11 [12]): 9.33%
- Activity (MV4-11 [13]): 14.79%
- Activity (MV4-11 [14]): 54.13%
- Activity (MV4-11 [15]): Dose-dependent effect
- Activity (MV4-11 [16]): Dose-dependent effect
- Activity (HCT-116): Active
- inhibition [17]: Active
- inhibition [18]: Active
